Consider five compounds from ChEMBL document CHEMBL1125653, “Synthesis and pharmacological evaluation of a major metabolite of ameltolide, a potent anticonvulsant” (1991).

Each structure is given as a SMILES string.

Type in all cases: functional
Test [1] has as its system Mus musculus. Kind of test: Anticonvulsant effect by horizontal screen assay in mice after peroral administration. The following applies: po, in the assay text read “Neurological impairment” for “Anticonvulsant effect”. An outline of the steps: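 Neurological impairment in previously trained male CF-1 mice (18–26 g) after oral dosing in 5% acacia/water (0.01 mL/g; 1.5 h food and water deprivation). Each mouse placed on a 13 × 13 cm no. 4 mesh wire screen, which was rotated 180°. Scored on whether it climbed back to the top within 1 min. Groups of 12 per dose; ED50 with 95% confidence limits.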

Test [2] concerns Mus musculus. Briefly: Anticonvulsant effect by maximal electroshock assay in mice after peroral administration. The following applies: po. An outline of the steps:
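Male CF-1 mice, 18–26 g, fasted from food and water 1.5 h; compounds suspended in 5% acacia/water, given orally at 0.01 mL/g. Tested at each compound's time of peak effect. MES: 50 mA ac for 0.1 s via corneal electrodes; protection = no hindlimb tonic extension. Groups of 12 mice at several doses; ED50 and 95% confidence limits computed from dose–effect data.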
A general note: The maximal electroshock test induces tonic seizures with an electrical stimulus.

Test [3] relates to Mus musculus. Briefly: Time to peak anticonvulsant effect was measured after oral dosing in mice. The essentials: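 Time to peak anticonvulsant effect in MES-tested male CF-1 mice after oral dosing (5% acacia/water suspension, 0.01 mL/g, 1.5 h fasted). Used to set the test time for the oral ED50 determinations.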
For test [4], the system named is Mus musculus. Kind of test: Anticonvulsant effect by maximal electroshock assay in mice after intravenous administration. An outline of the steps:
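Male CF-1 mice, 18–26 g. Compounds dissolved in 2.5% ethanol–2.5% emulphor/water and injected into the tail vein 5 min before MES: 50 mA ac, 0.1 s, corneal electrodes. Absence of tonic hindlimb extension scored as protection. Groups of 12 mice per dose; ED50 with 95% confidence limits calculated from dose–effect data.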

A short description of test [5]: Protective index measured as the ratio of HS ED50/MES ED50 values. The essentials: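 Ratio of oral horizontal-screen ED50 to oral MES ED50 in male CF-1 mice. Both ED50s were derived from groups of 12 mice given compound suspended in 5% acacia/water.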

As usually defined, the ED50 is the dose that gives a 50% effect, or the effect in half of the subjects. High values mean weaker potency, low ones greater potency. On to `O=C1NC(=O)C(c2ccccc2)(c2ccccc2)N1` [PHENYTOIN], for which the results for the 50% effective dose (ED50) in the test on Mus musculus [1] and in the test with Mus musculus [2] were 83.7 mg/kg and 8.1 mg/kg, respectively. In addition, the TPE in the test with Mus musculus [3] came to 2 h.

`CC(=O)Nc1ccc(C(=O)Nc2c(C)cccc2CO)cc1`: the figures for the ED50 with Mus musculus [4] and with Mus musculus [2] were greater than 80 mg/kg and greater than 100 mg/kg, respectively. The same compound came in with a TPE in the test with Mus musculus [3] of 1 h.

For `Cc1cccc(C)c1NC(=O)c1ccc(N)cc1` [AMELTOLIDE], the ED50 in the test on Mus musculus [1] was found to be 23 mg/kg; in the test with Mus musculus [4] it was 19.9 mg/kg; in the test on Mus musculus [2], 1.4 mg/kg. The TPE in the test on Mus musculus [3] came out at 0.5 h. For the same compound, the Protective index in test [5] was found to be 13.

Consider `Cc1cccc(CO)c1NC(=O)c1ccc(N)cc1`, for which the ED50 in the test with Mus musculus [1] was determined as 66 mg/kg; with Mus musculus [4], 3.9 mg/kg; in the test on Mus musculus [2], 10.9 mg/kg. The same compound had a TPE with Mus musculus [3] of 1 h. For the same compound, the Protective index in test [5] worked out at 6.

With `CC(=O)Nc1ccc(C(=O)Nc2c(C)cccc2C)cc1`, the results for the ED50 with Mus musculus [1], in the test on Mus musculus [4] and in the test with Mus musculus [2] were 96.4 mg/kg, 19.9 mg/kg and 4.7 mg/kg, respectively. This compound came in with a TPE with Mus musculus [3] of 2 h. Moreover, the Protective index in test [5] is 21.
